System: proinflammatory cytokines (IL-6, TNF-α, IL-1β, TGF-β)
Experiment: Plasma proinflammatory cytokines during treatment
Type: in vivo, human
In short: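 Plasma was taken at Day 1 predose and on treatment Days 7 and 14. IL-6, TNF-α, IL-1β and TGF-β were quantified by Luminex multiplex bead assay, with a magnetic cytokine panel for IL-1β and IL-6. Values were summarised by study day as medians and interquartile ranges, with change from baseline. Comparisons used Wilcoxon tests.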

Structure (SMILES): CCCCOCCOc1ccc(-c2ccc3c(c2)/C=C(/C(=O)Nc2ccc([S@@+]([O-])Cc4cncn4CCC)cc2)CCCN3CC(C)C)cc1 [cenicriviroc]
- IL-1β levels change during treatment (any group): did not change significantly
- IL-6 levels change during treatment (any group): did not change significantly
- TNF-α levels change during treatment (any group): did not change significantly
- TGF-β levels change during treatment (moderate HI group, Day 1 vs Day 14, P < 0.01): increased

Source: PMC5351328 (Clinical and Translational Science, 2016)
